Measured values reported in ChEMBL document CHEMBL5214894, “Biosynthetic Interrogation of Soil Metagenomes Reveals Metamarin, an Uncommon Cyclomarin Congener with Activity against Mycobacterium tuberculosis” (J Nat Prod, 2021).
Values after ≈ are worked out from the molar mass of the structure shown.

Legend:
[1] = system: Mycobacterium tuberculosis; assay: Antimycobacterial activity against multi drug-resistant Mycobacterium tuberculosis TN800 assessed as bacterial growth inhibition incubated for 6 days by Alamar blue staining based assay; type: functional; conditions: TN800, 144 h, time 6 day
Summary of the method: (§1)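 Strains passaged at 37 °C in 7H9 with OADC, 0.2% glycerol and 0.02% tyloxapol to OD600 0.5–0.7, then diluted to OD600 0.005. Final test range 5 to 0.009 μg/mL. Rifampicin control. Incubated 6 days at 37 °C with 5% CO2. Tween 80 and Alamar Blue then added for 24 h. Absorbance read at 570 nm, normalized to 600 nm.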

[2] = system: Mycobacterium tuberculosis; assay: Antibacterial activity against Mycobacterium tuberculosis mc2 6206 harboring mLux plasmid infected in mouse J774.A1 cells assessed as inhibition of bacterial cell viability incubated for 72 hrs by multimode microplate reader analysis; type: functional, organism-based; conditions: mc2 6206, J774.A1, 72 h
Summary of the method: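 Macrophages at (4–5) × 10^5 cells/mL in DMEM/10% FBS, seeded and left to adhere overnight. Infected at MOI 1:10 with mid-log bacteria for 4 h at 37 °C, 5% CO2. Medium supplemented with pantothenate and leucine, each 50 μg/mL. After PBS washes, compound added at 64 to 0.0004 μg/mL for 72 h. Luminescence read-out. IC50 by nonlinear regression. Triplicate; experiment repeated twice.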

[3] = system: Mycobacterium tuberculosis; assay: Antimycobacterial activity against multi drug-resistant Mycobacterium tuberculosis 7791 assessed as bacterial growth inhibition incubated for 6 days by Alamar blue staining based assay; type: functional; conditions: Mycobacterium tuberculosis, 7791, 144 h; time 6 day; summary of the method: as §1
[4] = system: Mycobacterium tuberculosis; assay: Antimycobacterial activity against multi drug-resistant Mycobacterium tuberculosis 565 assessed as bacterial growth inhibition incubated for 6 days by Alamar blue staining based assay; type: functional; conditions: Mycobacterium tuberculosis, 565, 144 h; time 6 day; summary of the method: as §1

SMILES | MIC [1] [µg/mL] | IC50 [2] [µg/mL] | MIC [3] [µg/mL] | MIC [4] [µg/mL]
C=CC(C)(C)n1cc(C(O)C2NC(=O)[C@H](C(C)C)NC(=O)[C@H](CC(C)C)N(C)C(=O)[C@H](C(C)C)NC(=O)C(C(OC)c3ccccc3)NC(=O)[C@H](C(C)C)NC(=O)C(CC(C)CO)N(C)C2=O)c2ccccc21 (stereo partly specified) | 0.08 (≈ 0.0788 µM) | 0.71 (≈ 0.699 µM) | 0.08 (≈ 0.0788 µM) | 0.08 (≈ 0.0788 µM)
CO[C@@H](c1ccccc1)[C@H]1NC(=O)[C@H](C)NC(=O)[C@@H](CC(C)CO)N(C)C(=O)C(C(O)c2cn(C(C)(C)[C@@H]3CO3)c3ccccc23)NC(=O)[C@@H]([C@H](C)C=C(C)C)NC(=O)[C@@H](CC(C)C)N(C)C(=O)[C@@H](C(C)C)NC1=O (stereo partly specified) |  | 0.48 (≈ 0.46 µM) |  | 
CO[C@H]1/C=C/O[C@@]2(C)Oc3c(C)c(O)c4c(O)c(c(/C=N/N5CCN(C)CC5)c(O)c4c3C2=O)NC(=O)/C(C)=C\C=C\[C@H](C)[C@H](O)[C@@H](C)[C@@H](O)[C@@H](C)[C@H](OC(C)=O)[C@@H]1C [RIFAMPIN] |  | 0.08 (≈ 0.0972 µM) |  | 
